Reference: PubChem BioAssay
Inconclusive results are not listed. Calls of active or inactive are those of the source.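 Rule for the calls, unless noted: active = inhibition over a set limit, the all-compound mean plus 3 SD, in both replicate runs; inconclusive = over that limit in just one replicate run; inactive = at or under that limit in both runs.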

What was measured:
[1] = OD615 S. cerevisiae growth inhibition, permissive medium, pilot counter-assay, permissive growth control for S. cerevisiae lifespan shortening project (AID 705;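 active = growth inhibition above 25% in both replicates, a cutoff set 3 SD above the mean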); settings: OD615, 24 h, at 10 µM, hits give high values
Procedure, shortened: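 System: Engineered DeaD yeast | Buffer or medium: SC raffinose/galactose permissive medium | Doses: 10 µM single dose, 0.25% DMSO | Times: 24 h exposure, 30 °C | Measured by: OD615 turbidity read | Read-out: Yeast growth inhibition indicated by reduced 24 h OD615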

[2] = Restrictive medium S. cerevisiae growth inhibition, OD615, pilot screen of yeast lifespan reduction project, restrictive growth control (AID 706;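 active = growth inhibition above a set limit, 3 SD over mean compound inhibition, in both replicates, cut at about 43% in these data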;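 note: modified DeaD lifespan yeast strain shifted to restrictive glucose medium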); settings: OD615, 48 h, at 10 µM, hits give high values
Procedure, shortened: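 Assay system: engineered S. cerevisiae DeaD strain; Buffer or medium: CSMM-D glucose medium; Dosing: 10 µM compound, 0.25% DMSO; Times: cell pre-growth 4 h, compound exposure 48 h, 30 °C; Detection: absorbance (optical density) measured at 615 nm.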

[3] = viability gain of MRP-1-high H69AR cells under doxorubicin, pilot screen, MRP-1 activator project, CellTiter-Glo, duplicate (AID 807;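 active = viability increase at or above a cutoff of the median across tested compounds plus 3 SD, cut at about 8.5% in these data, passing the limit was not always enough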;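 note: compound pretreatment 18-22 h then 72 h combined with doxorubicin; 0% = doxorubicin alone and 100% = vehicle without doxorubicin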); settings: H69AR viability with doxorubicin, CellTiter-Glo luminescence; at 10 µM; hits give high values
[4] = growth suppression of beta-catenin knockout HCT116, pilot screen, human colon tumor cells (AID 823;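 active = cell viability at or below a set limit in both duplicate runs, the limit being the all-compound median minus 4 SD, cut at about 23% in these data, passing the limit was not always enough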;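 note: 0% = wells killed by 20 µM Hyamine and 100% = untreated DMSO cell wells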); settings: CellTiter-Glo, 60 h, at 10 µM, hits give low values
[5] = inhibitors of the yeast RAM network, pilot screen, dse1pr::URA3 reporter, 5-FOA selection (AID 869);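 note: 0% = DMSO wells with no growth and 100% = 10 µM 1-NA-PP1 with full growth; RAM network block rescues cells from 5-FOA so hits raise OD615 growth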; settings: S. cerevisiae dse1pr::URA3 5-FOA growth, OD615, 2 d; at 10 µM; hits give high values; strain carries analog-sensitive mutant Cbk1 kinase
[6] = RAM signaling pathway blockade in yeast – S. cerevisiae, Pdr1DBD-CYC8 efflux-inhibited sensitized strain, primary screen (AID 1298;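 active = RAM network inhibition above 8.4% in each of two replicates, 3 SD over the compound average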;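 note: 0% = DMSO untreated cells without growth and 100% = 10 µM 1-NA-PP1 full growth; higher means more yeast growth rescued from 5-FOA killing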); settings: S. cerevisiae cbk1-as DSE1-URA3 strain, 5-FOA growth OD615, 2 d; at 50 µM; hits give high values

COc1ccccc1-c1nc(NC(C)=O)n[nH]1
inactive: growth inhibition [1] -12.1% | growth inhibition [2] -8.54% | viability increase [3] -4.21% | viability [4] 92.1% | inhibition [5] 3.42% | RAM network inhibition [6] 5.35%

CCN(CC)S(=O)(=O)c1cc(Br)ccc1OC
inactive: growth inhibition [1] 9.34% | growth inhibition [2] -11.1% | viability increase [3] -4.03% | viability [4] 94.8% | inhibition [5] 0.72% | RAM network inhibition [6] 1.97%

O=C(Nc1nnc(C2CC2)o1)c1ccc(S(=O)(=O)N2CCCc3ccccc32)cc1
active: viability [4] 14.3%
inactive: growth inhibition [1] -18.1% | growth inhibition [2] -2.5% | viability increase [3] -5.31% | inhibition [5] 0.79% | RAM network inhibition [6] -0.41%

O=C(CNC(=O)Cn1ccc2ccccc2c1=O)NCCCN1CCN(c2cccc(Cl)c2)CC1
inactive: growth inhibition [1] -15.3% | growth inhibition [2] -5.33% | viability increase [3] -5.42% | viability [4] 57.3% | inhibition [5] 1.63% | RAM network inhibition [6] 2.03%

CN(C(=O)c1ccc(NC(=O)c2cnccn2)cc1)C1CCCCC1
inactive: growth inhibition [1] 2.12% | growth inhibition [2] 7.4% | viability increase [3] -1.47% | viability [4] 99.9% | inhibition [5] 0.62% | RAM network inhibition [6] 6.39%

CCN1CCN(C(=O)C2c3cc(OC)c(OC)cc3C(=O)N(C)C2c2ccc(SC)cc2)CC1 (stereo not given)
inactive: growth inhibition [1] -12.5% | growth inhibition [2] -4.19% | viability increase [3] -3.74% | viability [4] 92.3% | inhibition [5] 0.995% | RAM network inhibition [6] 2.33%

CCN1CCN(Cc2nc3c(c(=O)n(C)c(=O)n3C)n2CCCc2ccccc2)CC1
inactive: growth inhibition [1] -5.05% | growth inhibition [2] -8.71% | viability increase [3] -4.04% | viability [4] 91% | inhibition [5] 0.665% | RAM network inhibition [6] 7.54%

C=CCNC(=O)c1ccc2c(c1)nnn2C
inactive: growth inhibition [1] -16% | growth inhibition [2] -12.7% | viability increase [3] -0.65% | viability [4] 103% | inhibition [5] 2.63% | RAM network inhibition [6] 4.93%

c1ccc(-n2ncc3c2ncn2c(C4CCCCC4)nnc32)cc1
inactive: growth inhibition [1] -12.6% | growth inhibition [2] -6.54% | viability increase [3] 0.09% | viability [4] 96.1% | inhibition [5] 1.33% | RAM network inhibition [6] 2.45%

Cc1cc(Nc2nc3c(c(=O)n(C)c(=O)n3C)n2C)n(-c2ccc(Cl)cc2)n1
inactive: growth inhibition [1] 9.41% | growth inhibition [2] 3.67% | viability increase [3] -3.74% | viability [4] 92.7% | inhibition [5] 3.25% | RAM network inhibition [6] 3.85%

Cc1ccccc1-c1nnc(SCC(=O)Nc2ccc(Cl)cc2)n1N
inactive: growth inhibition [1] -8.16% | growth inhibition [2] 0.61% | viability increase [3] 2.22% | viability [4] 94.5% | inhibition [5] 1.17% | RAM network inhibition [6] 5.42%

CC(C)Sc1nc(NCc2ccco2)c2c3c(sc2n1)COC(C)(C)C3
inactive: growth inhibition [1] 3.17% | growth inhibition [2] 22.4% | viability increase [3] -8.23% | viability [4] 56% | inhibition [5] -0.26% | RAM network inhibition [6] 7.33%

CCC(=O)c1cn(CC(=O)NCC2CCCO2)c2ccccc12 (stereo not given)
inactive: growth inhibition [1] 0.725% | growth inhibition [2] 12.5% | viability increase [3] -3.8% | viability [4] 96.7% | inhibition [5] 2.02% | RAM network inhibition [6] 1.98%

CC1(C)Cc2nc3sc4c(=O)n(CC(=O)NCc5ccco5)cnc4c3cc2CO1
inactive: growth inhibition [1] -8.59% | growth inhibition [2] 7.79% | viability increase [3] -5.22% | viability [4] 40.5% | inhibition [5] 0.68% | RAM network inhibition [6] 4.21%

CCOc1cc(C2C(C(=O)c3ccco3)=C(O)C(=O)N2CCc2ccccc2)ccc1O (stereo not given)
inactive: growth inhibition [1] -35.8% | growth inhibition [2] -4.2% | viability increase [3] -1.77% | viability [4] 97.2% | inhibition [5] 4.93% | RAM network inhibition [6] 4.16%

CCOC(=O)C1CCN(C(=O)c2ccc(NC(=O)C3CCCO3)cc2)CC1 (stereo not given)
inactive: growth inhibition [1] -14.9% | growth inhibition [2] -7.09% | viability increase [3] -2.64% | viability [4] 88.8% | inhibition [5] 1.09% | RAM network inhibition [6] 3.28%

c1nc(NCCN2CCOCC2)c2sc3nc(N4CCOCC4)c4c(c3c2n1)CCC4
inactive: growth inhibition [1] -7.6% | growth inhibition [2] 6.11% | viability increase [3] -6.1% | viability [4] 84.8% | inhibition [5] 2.26% | RAM network inhibition [6] 8.21%

O=C(C1=C(O)C(=O)N(CCc2ccccc2)C1c1cccnc1)c1ccco1 (stereo not given)
inactive: growth inhibition [1] -23.9% | growth inhibition [2] -2.02% | viability increase [3] -3.61% | viability [4] 104% | inhibition [5] 2.01% | RAM network inhibition [6] 2.81%

Cn1ccnc1SCC(=O)NC1CCCCC1
inactive: growth inhibition [1] -11.1% | growth inhibition [2] -7.09% | viability increase [3] -0.96% | viability [4] 100% | inhibition [5] 3.6% | RAM network inhibition [6] 1.87%

C(=N\n1cnnc1)/c1ccc(N2CCOCC2)s1
inactive: growth inhibition [1] -13.4% | growth inhibition [2] -3.46% | viability increase [3] -1.47% | viability [4] 89.8% | inhibition [5] 4.36% | RAM network inhibition [6] 8.67%

O=C(CCn1c(=O)[nH]c2ccsc2c1=O)N1CCc2ccccc2C1
inactive: growth inhibition [1] -13.3% | growth inhibition [2] -4.91% | viability increase [3] -0.54% | viability [4] 97.7% | inhibition [5] 2.71% | RAM network inhibition [6] 8.73%

Cc1cc(C)nc(/N=c2/ssnc2Cl)c1
active: growth inhibition [1] 100% | growth inhibition [2] 89.9%
inactive: viability increase [3] -7.78% | viability [4] 30.8% | inhibition [5] 1.81% | RAM network inhibition [6] -2.52%

Cc1nn(CCO)c(C)c1Oc1ccccc1O
inactive: growth inhibition [1] 6.79% | growth inhibition [2] 4.62% | viability increase [3] -1.47% | viability [4] 102% | inhibition [5] 1.96% | RAM network inhibition [6] 1.86%

COc1ccccc1C(=O)Nc1nnn(C)n1
inactive: growth inhibition [1] -26.5% | growth inhibition [2] 6.7% | viability increase [3] -0.45% | viability [4] 108% | inhibition [5] 0.84% | RAM network inhibition [6] 6.87%

Clc1cccc(CSc2nnc([C@@H]3CCCN3)o2)c1
inactive: growth inhibition [1] -7.24% | growth inhibition [2] -0.015% | viability increase [3] -3.16% | viability [4] 98.9% | inhibition [5] -0.08% | RAM network inhibition [6] 0.26%

O=C(NCC1COc2ccccc2O1)c1ccc(NC(=O)C2CCCO2)cc1 (stereo not given)
inactive: growth inhibition [1] -15.3% | growth inhibition [2] 3.32% | viability increase [3] 0.86% | viability [4] 99.7% | inhibition [5] 4.43% | RAM network inhibition [6] 8.99%

Cc1c(NC(=O)CCC2CCCCC2)c(=O)n(-c2ccccc2)n1C
inactive: growth inhibition [1] 5.74% | growth inhibition [2] 3.62% | viability increase [3] -0.39% | viability [4] 99.4% | inhibition [5] 0.965% | RAM network inhibition [6] 3.28%

NC(=O)C1CCN(c2nc(C3CC3)nc3c2nnn3Cc2ccccc2Cl)CC1
inactive: growth inhibition [1] -11.9% | growth inhibition [2] -3.43% | viability increase [3] -6.11% | viability [4] 84.4% | inhibition [5] 3.41% | RAM network inhibition [6] 0.99%

CCCCC(NC(C)=O)c1nc2ccccc2n1CCCC (stereo not given)
inactive: growth inhibition [1] -16.8% | growth inhibition [2] -12.2% | viability increase [3] -4.34% | viability [4] 86.6% | inhibition [5] 1.69% | RAM network inhibition [6] 4.56%

COc1ccc2c(c1)SC1=NCCS(=O)(=O)N12
inactive: growth inhibition [1] -7.75% | growth inhibition [2] -10.4% | viability increase [3] -2.86% | viability [4] 105% | inhibition [5] 0.315% | RAM network inhibition [6] 4.32%

CN(C)/C=N/c1c(C#N)cnn1-c1nc2ccccc2s1
inactive: growth inhibition [1] -9.66% | growth inhibition [2] 6.79% | viability increase [3] -3.38% | viability [4] 102% | inhibition [5] 1.28% | RAM network inhibition [6] 4.53%

Cc1ccc2c(c1)c(C)c(C)n2CC(O)Cn1nc(C)cc1C (stereo not given)
inactive: growth inhibition [1] -13% | growth inhibition [2] 3.35% | viability increase [3] -4.76% | viability [4] 87.1% | inhibition [5] 2.1% | RAM network inhibition [6] 0.58%

O=C(CS(=O)(=O)c1cn(Cc2cccc(F)c2)c2ccccc12)N1CCCCC1
inactive: growth inhibition [1] -12.9% | growth inhibition [2] -2.79% | viability increase [3] -3.96% | viability [4] 73.2% | inhibition [5] 2.04% | RAM network inhibition [6] 3.64%

CCN1CCN(c2nc(SC)nc3sc4c(c23)CC(C)(C)OC4)CC1
inactive: growth inhibition [1] -15.9% | growth inhibition [2] -8.5% | viability increase [3] -5.96% | viability [4] 66.9% | inhibition [5] 1.39% | RAM network inhibition [6] 2.09%

CCCCCn1c(=O)[nH]c2cc(C(=O)NCc3ccc4c(c3)OCO4)ccc2c1=O
inactive: growth inhibition [1] -12.1% | growth inhibition [2] -10.7% | viability increase [3] -6.7% | viability [4] 71.2% | inhibition [5] 3.82% | RAM network inhibition [6] 5.87%

CCOC(=O)N1CCC(NC(=O)C(NC(=O)C2CCCCC2)C(C)C)CC1 (stereo not given)
inactive: growth inhibition [1] -6.95% | growth inhibition [2] -2.83% | viability increase [3] -1.25% | viability [4] 93% | inhibition [5] 2% | RAM network inhibition [6] 6.39%

COCC(=O)NCc1nc2ccccc2[nH]1
inactive: growth inhibition [1] -12.6% | growth inhibition [2] -0.605% | viability increase [3] -1.85% | viability [4] 105% | inhibition [5] 1.76% | RAM network inhibition [6] 2.13%

CCn1nc(CC(=O)Nc2ccc(-n3cnnn3)c(C)c2)c2ccccc2c1=O
inactive: growth inhibition [1] -14.8% | growth inhibition [2] -10.9% | viability increase [3] -4.37% | viability [4] 90.3% | inhibition [5] 0.6% | RAM network inhibition [6] 5.97%

COc1ccc(N2CCN(CCCNC(=O)CCCn3c(=O)[nH]c4ccsc4c3=O)CC2)cc1
inactive: growth inhibition [1] -10.8% | growth inhibition [2] -8.79% | viability increase [3] -1.23% | viability [4] 94% | inhibition [5] 2.75% | RAM network inhibition [6] 9.35%

CN1CCc2c(sc3nc(SCC(=O)N4CCOCC4)nc(N)c23)C1
inactive: growth inhibition [1] -4.38% | growth inhibition [2] 0.52% | viability increase [3] -4.4% | viability [4] 95.1% | inhibition [5] 0.215% | RAM network inhibition [6] 5.05%
